Experimental findings from ChEMBL document CHEMBL4229530, “5-Adamantan thiadiazole-based thiazolidinones as antimicrobial agents. Design, synthesis, molecular docking and evaluation” (2018) are described below.

Structures are written as SMILES. In brackets after ≈: the same amount, converted by molar mass.

One test relates to Listeria monocytogenes. Nature of the test: Antibacterial activity against Listeria monocytogenes NCTC 7973 after 24 hrs by INT dye based microdilution assay. In kind it is functional. Conditions: NCTC 7973, 24 h. In a few lines: (§1)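 Broth microdilution in tryptic soy broth: overnight bacterial culture adjusted to 1×10^5 CFU/mL, 1.0×10^4 CFU per well; compounds dissolved in 5% DMSO, tested at 0.001-1.0 mg/ml; 24 h at 37°C. Streptomycin and ampicillin as positive controls, 5% DMSO as negative control; duplicate, repeated three times.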

The subject of another test is Talaromyces funiculosus. Nature of the test: Antifungal activity against Penicillium funiculosum ATCC 36839 after 72 hrs by serial dilution assay. In kind it is functional. To be noted: ATCC 36839, 72 h. Summed up:
(§2)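 Modified microdilution: fungal spores washed off malt agar with sterile 0.85% saline plus 0.1% Tween 80, adjusted to about 1.0×10^5 per 100 µL well. Compounds in 5% DMSO (0.001-1.0 mg/ml) in malt broth; 72 h at 28°C on rotary shaker (160 rpm). MIC is lowest concentration without visible growth under binocular microscope. Bifonazole and ketoconazole controls (1-3500 µg/mL); three independent experiments in duplicate.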

Test [1] concerns Staphylococcus aureus. The experiment in a line: Antibacterial activity against Staphylococcus aureus ATCC 6538 after 24 hrs by INT dye based microdilution assay. In kind it is functional. Conditions: ATCC 6538, 24 h. Summed up:
as §1
Background: In broth dilution the organism is exposed to a series of concentrations in liquid medium.

The subject of the next test is Aspergillus ochraceus. The experiment in a line: Antifungal activity against Aspergillus ochraceus ATCC 12066 after 72 hrs by serial dilution assay. In kind it is functional. To be noted: ATCC 12066, 72 h. In a few lines: as §2
In another test the test system is Aspergillus versicolor. The experiment in a line: Antifungal activity against Aspergillus versicolor ATCC 11730 after 72 hrs by serial dilution assay. The test is classed as functional. To be noted: ATCC 11730, 72 h. Summed up:
as §2

In test [2] the test system is Escherichia coli. Nature of the test: Antibacterial activity against Escherichia coli ATCC 35210 after 24 hrs by INT dye based microdilution assay. In kind it is functional. Conditions: ATCC 35210, 24 h. Summed up:
as §1

Test [3] relates to Pseudomonas aeruginosa. The experiment in a line: Antibacterial activity against drug-resistant Pseudomonas aeruginosa after 24 hrs by INT dye based microdilution assay. In kind it is functional. In a few lines: (§3)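 Broth microdilution in tryptic soy broth. Overnight culture adjusted to 1×10^5 CFU/mL, giving 1.0×10^4 CFU per well. Compounds dissolved in 5% DMSO and tested at 0.001-1.0 mg/ml. Plates incubated 24 h at 37°C. INT (0.2 mg/mL) then added, with 30 min at 37°C. Duplicate, repeated three times.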

The subject of the next test is Salmonella typhimurium. Nature of the test: Antibacterial activity against Salmonella typhimurium ATCC 13311 after 24 hrs by INT dye based microdilution assay. The test is classed as functional, Salmonella enterica subsp. enterica serovar Typhimurium. To be noted: Salmonella enterica, ATCC 13311, 24 h. In a few lines:
as §1

The test system of the next test is Aspergillus niger. The experiment in a line: Antifungal activity against Aspergillus niger ATCC 6275 after 72 hrs by serial dilution assay. In kind it is functional. Conditions: ATCC 6275, 72 h. Summed up:
as §2

The test system of a further test is Enterobacter cloacae. The experiment in a line: Antibacterial activity against Enterobacter cloacae after 24 hrs by INT dye based microdilution assay. In kind it is functional. Summed up:
as §1

A further test has as its system Micrococcus flavus. The experiment in a line: Antibacterial activity against Micrococcus flavus ATCC 10240 after 24 hrs by INT dye based microdilution assay. In kind it is functional. Conditions: ATCC 10240, 24 h. In a few lines:
as §1

The subject of test [4] is Pseudomonas aeruginosa. The experiment in a line: Antibacterial activity against Pseudomonas aeruginosa ATCC 27853 after 24 hrs by INT dye based microdilution assay. Conditions: ATCC 27853, 24 h. The test is classed as functional. Summed up:
as §1

In the next test the test system is Penicillium ochrochloron. Nature of the test: Antifungal activity against Penicillium ochrochloron ATCC 9112 after 72 hrs by serial dilution assay. In kind it is functional. Conditions: ATCC 9112, 72 h. In a few lines:
as §2

The test system of test [5] is Staphylococcus aureus. The experiment in a line: Antibacterial activity against methicillin-resistant Staphylococcus aureus after 24 hrs by INT dye based microdilution assay. In kind it is functional. In a few lines:
as §3

Another test concerns Trichoderma viride. The experiment in a line: Antifungal activity against Trichoderma viride IAM 5061 after 72 hrs by serial dilution assay. The test is classed as functional. To be noted: IAM 5061, 72 h. Summed up: as §2
Test [6] has as its system Escherichia coli. Nature of the test: Antibacterial activity against drug-resistant Escherichia coli after 24 hrs by INT dye based microdilution assay. In kind it is functional. In a few lines:
as §3

Another test has as its system Penicillium verrucosum. The experiment in a line: Antifungal activity against Penicillium cyclopium var verucosum after 72 hrs by serial dilution assay. In kind it is functional. In a few lines: as §2
The next test concerns Aspergillus fumigatus. The experiment in a line: Antifungal activity against Aspergillus fumigatus isolate 1022 after 72 hrs by serial dilution assay. The test is classed as functional. Conditions: isolate 1022, 72 h. Summed up: as §2
The subject of another test is Bacillus cereus. The experiment in a line: Antibacterial activity against Bacillus cereus after 24 hrs by INT dye based microdilution assay. In kind it is functional. Summed up:
as §1

As usually defined, the MIC is the lowest concentration found to suppress growth. High values mean weaker potency, low ones greater potency. Regarding `O=C1N/C(=N\c2nnc(C34CC5CC(CC(C5)C3)C4)s2)S/C1=C/c1cccc(Cl)c1Cl`, the MIC against Listeria monocytogenes is 244 µM (≈ 120 µg/mL); in the test with Talaromyces funiculosus, 326 µM (≈ 160 µg/mL); with Staphylococcus aureus [1], 0.244 µM (≈ 0.12 µg/mL); in the test with Aspergillus ochraceus, 163 µM (≈ 80.1 µg/mL); against Aspergillus versicolor, 163 µM (≈ 80.1 µg/mL); in the test with Escherichia coli [2], 0.244 µM (≈ 0.12 µg/mL). In addition, the MIC against Pseudomonas aeruginosa [3] worked out at 183 µM (≈ 90 µg/mL); with Salmonella typhimurium it was 122 µM (≈ 60 µg/mL); against Aspergillus niger, 163 µM (≈ 80.1 µg/mL); against Enterobacter cloacae, 244 µM (≈ 120 µg/mL); in the test on Micrococcus flavus it was 244 µM (≈ 120 µg/mL); against Pseudomonas aeruginosa [4], 122 µM (≈ 60 µg/mL). The minimal inhibitory concentration (MIC) against Penicillium ochrochloron stood at 163 µM (≈ 80.1 µg/mL); against Staphylococcus aureus [5], 0.183 µM (≈ 0.09 µg/mL); with Trichoderma viride it was 163 µM (≈ 80.1 µg/mL); in the test with Escherichia coli [6] it was 0.183 µM (≈ 0.09 µg/mL); against Penicillium verrucosum it was 0.163 µM (≈ 0.0801 µg/mL); in the test on Aspergillus fumigatus it was 163 µM (≈ 80.1 µg/mL). In the test with Bacillus cereus, this compound came in with an MIC of 244 µM (≈ 120 µg/mL).

`O=C1N/C(=N\c2nnc(C34CC5CC(CC(C5)C3)C4)s2)S/C1=C/c1c(Cl)cccc1Cl`: the MIC against Listeria monocytogenes was 21.4 µM (≈ 10.5 µg/mL); in the test on Talaromyces funiculosus it was 61 µM (≈ 30 µg/mL); in the test with Staphylococcus aureus [1] it was 0.0407 µM (≈ 0.02 µg/mL); against Aspergillus ochraceus it was 92 µM (≈ 45.2 µg/mL); against Aspergillus versicolor it was 61 µM (≈ 30 µg/mL); in the test on Escherichia coli [2], 0.0407 µM (≈ 0.02 µg/mL). The minimum inhibitory concentration (MIC) turned out to be 61.1 µM (≈ 30 µg/mL) in the test with Pseudomonas aeruginosa [3]; 40.7 µM (≈ 20 µg/mL) in the test on Salmonella typhimurium; 61 µM (≈ 30 µg/mL) against Aspergillus niger; 21.4 µM (≈ 10.5 µg/mL) against Enterobacter cloacae; 40.7 µM (≈ 20 µg/mL) in the test with Micrococcus flavus; 40.7 µM (≈ 20 µg/mL) in the test on Pseudomonas aeruginosa [4]. The MIC in the test on Penicillium ochrochloron was 61 µM (≈ 30 µg/mL); against Staphylococcus aureus [5] it was 0.0611 µM (≈ 0.03 µg/mL); against Trichoderma viride, 122 µM (≈ 60 µg/mL); in the test on Escherichia coli [6] it was 0.0305 µM (≈ 0.015 µg/mL); with Penicillium verrucosum, 0.122 µM (≈ 0.06 µg/mL); against Aspergillus fumigatus, 61 µM (≈ 30 µg/mL). Besides, the MIC against Bacillus cereus turned out to be 40.7 µM (≈ 20 µg/mL).

On to `O=C1N/C(=N\c2nnc(C34CC5CC(CC(C5)C3)C4)s2)S/C1=C/c1ccc(F)cc1`, for which the MIC against Listeria monocytogenes was found to be 295 µM (≈ 130 µg/mL); in the test on Talaromyces funiculosus, 90.9 µM (≈ 40 µg/mL); in the test with Staphylococcus aureus [1], 0.147 µM (≈ 0.065 µg/mL); against Aspergillus ochraceus, 90.9 µM (≈ 40 µg/mL); against Aspergillus versicolor, 90.9 µM (≈ 40 µg/mL); with Escherichia coli [2] it was 0.295 µM (≈ 0.13 µg/mL). Also, the MIC in the test with Pseudomonas aeruginosa [3] was found to be 295 µM (≈ 130 µg/mL); with Salmonella typhimurium, 295 µM (≈ 130 µg/mL); against Aspergillus niger, 182 µM (≈ 80.2 µg/mL); in the test on Enterobacter cloacae, 148 µM (≈ 65 µg/mL); against Micrococcus flavus, 295 µM (≈ 130 µg/mL); with Pseudomonas aeruginosa [4], 295 µM (≈ 130 µg/mL). Moreover, the MIC stood at 90.9 µM (≈ 40 µg/mL) against Penicillium ochrochloron; 0.295 µM (≈ 0.13 µg/mL) in the test with Staphylococcus aureus [5]; 182 µM (≈ 80.2 µg/mL) against Trichoderma viride; 0.295 µM (≈ 0.13 µg/mL) in the test on Escherichia coli [6]; 0.182 µM (≈ 0.0801 µg/mL) in the test on Penicillium verrucosum; 90.9 µM (≈ 40 µg/mL) in the test on Aspergillus fumigatus. The same compound returned an MIC in the test with Bacillus cereus of 295 µM (≈ 130 µg/mL).

`CC1(C)S[C@@H]2[C@H](NC(=O)[C@H](N)c3ccccc3)C(=O)N2[C@H]1C(=O)O` [AMPICILLIN]: the MIC worked out at 372 µM (≈ 130 µg/mL) against Listeria monocytogenes; 0.248 µM (≈ 0.0867 µg/mL) in the test with Staphylococcus aureus [1]; 0.372 µM (≈ 0.13 µg/mL) with Escherichia coli [2]; 1240 µM (≈ 433 µg/mL) with Pseudomonas aeruginosa [3]; 248 µM (≈ 86.7 µg/mL) with Salmonella typhimurium; 248 µM (≈ 86.7 µg/mL) with Enterobacter cloacae. Also, the MIC came out at 248 µM (≈ 86.7 µg/mL) in the test on Micrococcus flavus, 744 µM (≈ 260 µg/mL) against Pseudomonas aeruginosa [4], 1.24 µM (≈ 0.433 µg/mL) with Escherichia coli [6] and 248 µM (≈ 86.7 µg/mL) with Bacillus cereus.

With `CN[C@@H]1[C@H](O[C@H]2[C@H](O[C@H]3[C@H](O)[C@@H](O)[C@H](N=C(N)N)[C@@H](O)[C@@H]3N=C(N)N)O[C@@H](C)[C@]2(O)C=O)O[C@@H](CO)[C@H](O)[C@H]1O` [STREPTOMYCIN], the MIC was determined as 258 µM (≈ 150 µg/mL) in the test on Listeria monocytogenes; 0.172 µM (≈ 0.1 µg/mL) in the test with Staphylococcus aureus [1]; 0.172 µM (≈ 0.1 µg/mL) against Escherichia coli [2]; 129 µM (≈ 75 µg/mL) with Pseudomonas aeruginosa [3]; 172 µM (≈ 100 µg/mL) against Salmonella typhimurium; 43 µM (≈ 25 µg/mL) against Enterobacter cloacae. The MIC worked out at 86 µM (≈ 50 µg/mL) in the test on Micrococcus flavus; 172 µM (≈ 100 µg/mL) against Pseudomonas aeruginosa [4]; 0.258 µM (≈ 0.15 µg/mL) in the test with Staphylococcus aureus [5]; 0.258 µM (≈ 0.15 µg/mL) against Escherichia coli [6]; 43 µM (≈ 25 µg/mL) against Bacillus cereus.
